Measurements reported in ChEMBL document CHEMBL3758101, “Synthesis and biological evaluation of fluorinated 1,5-diarylpyrrole-3-alkoxyethyl ether derivatives as selective COX-2 inhibitors endowed with anti-inflammatory activity” (Eur J Med Chem, 2016).
The source made the active and inactive calls. The calls are words filed in the database; no cut-off is given here.

What was measured:
[1] = tested on: HaCaT; assay: Cytotoxicity against human HaCaT cells at 1 to 50 uM after 24 hrs by LDH release assay; type: cell-based
How it was run: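 HaCaT cells were grown in high-glucose DMEM with 10% FBS to 80% confluency. They were exposed 24 h to compound at 1–50 µM (final DMSO ≤0.1%). LDH release was expressed as a percentage of Triton X-100 lysis (100%); mean of three experiments.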

[2] = tested on: HaCaT; assay: Antiproliferative activity against human HaCaT cells after 24 hrs by BrdU incorporation assay; type: functional, cell-based
How it was run: (§1)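 HaCaT human keratinocytes were grown in high-glucose DMEM with 10% FBS and 2 mM L-glutamine at 37 °C and 5% CO2 to 80% confluency. Cells were treated 24 h with compound at 1, 10 or 50 µM (final DMSO ≤0.1%). Proliferation was read by BrdU incorporation as % of DMSO control; three experiments.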

[3] = tested on: HaCaT; assay: Antiproliferative activity against human HaCaT cells at 10 uM after 24 hrs by BrdU incorporation assay; type: functional, cell-based; how it was run: as §1
[4] = tested on: HaCaT; assay: Antiproliferative activity against human HaCaT cells at 50 uM after 24 hrs by BrdU incorporation assay; type: functional, cell-based; how it was run: as §1
[5] = tested on: HaCaT; assay: Antiproliferative activity against human HaCaT cells at 1 uM after 24 hrs by BrdU incorporation assay; type: functional, cell-based; how it was run: as §1
[6] = biological target: T1, Prostaglandin G/H synthase 1 (Mus musculus, UniProt P22437); assay: Inhibition of COX-1 in mouse J774 cells assessed as reduction in PGE2 level using arachidonic acid as substrate preincubated for 15 mins followed by incubation with arachidonic acid for 30 mins by radio immunoassay; type: cell-based
T1 sequence (P22437 whole entry): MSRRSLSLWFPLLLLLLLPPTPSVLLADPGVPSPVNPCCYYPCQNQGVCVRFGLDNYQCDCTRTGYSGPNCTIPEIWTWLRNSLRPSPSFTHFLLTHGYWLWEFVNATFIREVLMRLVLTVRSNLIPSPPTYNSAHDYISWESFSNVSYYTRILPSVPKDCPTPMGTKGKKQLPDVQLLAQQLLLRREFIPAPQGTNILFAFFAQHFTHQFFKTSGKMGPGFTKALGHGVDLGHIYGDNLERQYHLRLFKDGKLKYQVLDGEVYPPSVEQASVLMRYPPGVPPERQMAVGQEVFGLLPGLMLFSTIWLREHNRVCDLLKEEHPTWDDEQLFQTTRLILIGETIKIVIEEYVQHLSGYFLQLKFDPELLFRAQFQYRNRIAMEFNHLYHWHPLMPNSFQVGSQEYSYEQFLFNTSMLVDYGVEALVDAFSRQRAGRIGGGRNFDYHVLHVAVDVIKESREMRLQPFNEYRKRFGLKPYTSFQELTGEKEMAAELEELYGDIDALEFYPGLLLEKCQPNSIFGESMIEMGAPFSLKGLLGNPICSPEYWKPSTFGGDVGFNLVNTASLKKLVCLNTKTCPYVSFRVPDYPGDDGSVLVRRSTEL
How it was run: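 Murine J774 macrophages (2.5 × 10^5 cells/mL) were adhered 2 h at 37 °C and given fresh medium. Cells were pretreated with compound at 100 µM for 15 min, then incubated 30 min at 37 °C with 15 µM arachidonic acid. Supernatant PGE2 was measured by RIA as % inhibition versus control; triplicate wells, three experiments, IC50 from a sigmoidal variable-slope fit.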

[7] = biological target: T2, Prostaglandin G/H synthase 2 (Mus musculus, UniProt Q05769); assay: Inhibition of COX-2 in mouse J774 cells assessed as reduction in LPS-induced PGE2 level incubated for 24 hrs by radio immunoassay; type: cell-based
T2 sequence (Q05769 whole entry): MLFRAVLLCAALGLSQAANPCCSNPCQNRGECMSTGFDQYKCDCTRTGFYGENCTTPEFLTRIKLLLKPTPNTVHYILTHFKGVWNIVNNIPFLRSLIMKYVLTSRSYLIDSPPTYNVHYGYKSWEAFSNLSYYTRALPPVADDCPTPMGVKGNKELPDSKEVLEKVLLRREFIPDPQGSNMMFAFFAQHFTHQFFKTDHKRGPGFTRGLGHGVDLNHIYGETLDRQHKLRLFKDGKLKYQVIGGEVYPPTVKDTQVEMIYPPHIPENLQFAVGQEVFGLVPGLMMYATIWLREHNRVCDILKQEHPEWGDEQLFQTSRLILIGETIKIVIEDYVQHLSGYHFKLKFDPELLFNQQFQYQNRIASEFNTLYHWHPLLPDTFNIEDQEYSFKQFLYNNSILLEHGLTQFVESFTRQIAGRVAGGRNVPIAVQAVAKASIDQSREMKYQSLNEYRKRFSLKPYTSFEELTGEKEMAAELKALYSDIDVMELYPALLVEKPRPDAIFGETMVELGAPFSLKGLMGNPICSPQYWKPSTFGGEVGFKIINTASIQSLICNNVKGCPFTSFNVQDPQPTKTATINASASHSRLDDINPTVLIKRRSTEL
How it was run: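 Murine J774 macrophages were stimulated for 24 h with E. coli LPS (10 µg/mL) to induce COX-2, with or without compound (0.001–10 µM). Supernatant PGE2 was measured by RIA as % inhibition of production versus control; triplicate wells, mean of three experiments, IC50 from a sigmoidal variable-slope fit.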

[8] = species: Mus musculus; assay: Selectivity ratio of IC50 for mouse COX-1 to IC50 for mouse COX-2
How it was run: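 In J774 cells, the ratio was taken as COX-1 IC50 over COX-2 IC50. COX-1 activity: 15 min compound pretreatment, then 30 min with 15 µM arachidonic acid. COX-2 activity: 24 h LPS (10 µg/mL) induction with compound. PGE2 was measured by RIA in both; IC50 values came from sigmoidal fits of three experiments.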

| SMILES | IC50 [6] [nM] | IC50 [7] [nM] | Ratio IC50 [8] | Activity [1] | Activity [2] | Activity [3] | Activity [4] | Activity [5] |
| --- | --- | --- | --- | --- | --- | --- | --- | --- |
| Cc1c(CCOCCF)cc(-c2ccc(S(C)(=O)=O)cc2)n1-c1cccc(F)c1 | > 100000 | 140 | > 714 | Non-toxic | Dose-dependent effect | Active | Active | inactive |
| CCCOCCc1cc(-c2ccc(S(C)(=O)=O)cc2)n(-c2cccc(F)c2)c1C | > 100000 | 13 | > 7690 | Non-toxic | inactive | inactive | inactive | inactive |
| Cc1c(CCOCCF)cc(-c2ccc(S(C)(=O)=O)cc2)n1-c1ccc(F)cc1 | > 100000 | 13 | > 7690 | Non-toxic | Dose-dependent effect | Active | Active | inactive |
| Cc1c(CCOCCCF)cc(-c2ccc(S(C)(=O)=O)cc2)n1-c1ccc(F)c(F)c1 | > 100000 | 19 | > 5260 | Non-toxic | Dose-dependent effect | Active | Active | inactive |

Continued, in another order:

| IC50 [6] [nM] | IC50 [7] [nM] | Ratio IC50 [8] | SMILES | Activity [1] | Activity [2] | Activity [3] | Activity [4] | Activity [5] |
| --- | --- | --- | --- | --- | --- | --- | --- | --- |
| > 100000 | 18 | > 5560 | CCCOCCc1cc(-c2ccc(S(C)(=O)=O)cc2)n(-c2ccc(F)c(F)c2)c1C | Non-toxic | Dose-dependent effect | Active | Active | inactive |
| > 100000 | 135 | > 2860 | Cc1c(CCOCCCF)cc(-c2ccc(S(C)(=O)=O)cc2)n1-c1cccc(F)c1 | Non-toxic | inactive | inactive | inactive | inactive |
| > 100000 | 29 | > 3450 | Cc1c(CCOCCF)cc(-c2ccc(S(C)(=O)=O)cc2)n1-c1ccc(F)c(F)c1 | Non-toxic | Dose-dependent effect | Active | Active | inactive |
